Screening data deposited in PubChem BioAssay by several laboratories.
Ins promoter up: insulin promoter activators in MIN6 cells, imaging, high-content screening, mouse beta cells; 190,000 tested, 0.3% active; z-score at 5 µM; MIN6 insulin promoter-GFP reporter; active compounds read high; AID 1625, 2009;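 active means z-score above 3 at 5 µM with at least 500 cells counted in the well; inconclusive means wells under 500 cells, flagged as cytotoxic or low count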
Insulin prom inh: inhibitors of insulin promoter-driven GFP, primary screen, imaging, TRM-6 cells (human fetal islet line), eGFP reporter, cell count. reporter expression induced with tamoxifen. inhibition, % at 2 µM. 130,000 tested, 0.9% active. AID 1273, 2008;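 active means inhibition above the mean plus 3 SD, with well images judged a real hit on visual review, cut at about 60% in these data, passing the limit was not always enough; inconclusive means inhibition over the cutoff but images rejected on review; inactive means inhibition not above the cutoff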
Dynein transport: inhibitors of GR-EGFP nuclear translocation, primary screen, dynein cargo transport inhibitor project, imaging, high-content, 3617.4 mouse cells; z-score, hits read low; test concentration mostly 20 µM; stimulated with dexamethasone, 1 µM; active compounds read low; 220,000 tested, 0.47% active;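 active means plate z-score of nuclear minus cytoplasmic receptor signal below a set negative limit, without overly bright fluorescence or cell loss, cut at about -3.5 in these data, passing the limit was not always enough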;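 further: z-score of nuclear minus cytoplasmic ring GR-EGFP intensity difference per well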
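Medium: Induction medium lacking tetracycline, stripped serum | Probe or stimulus: 1.0 µM final dexamethasone stimulus | Schedule: 48 h induction, then 1 h compound, then 30 min agonist, 37 °C | Signal: Automated 10x imaging of fixed Hoechst-stained cells | Evaluation: Per-cell GR-EGFP intensity, nucleus versus surrounding cytoplasmic ring, well-averaged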
PERK inh: block of dimerizer-induced PERK translation repression, primary screen, PERK inhibitor project, CHO PERK-DD cells, SEAP luminescence, HTS | CHO PERK-DD fusion, SEAP luminescence translation reporter | inhibition, % at 5.6 µM | 220,000 tested, 0.17% active;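 active means inhibition above the mean inhibition of all tested compounds plus 3 SD, set separately per screening campaign, cut at about 2.9% in these data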;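 further: PERK kinase domain activated by AP20187 dimerizer at 100 nM; 0% = DMSO with dimerizer and 100% = rapamycin at 8.4 µM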
Target sequence (Q9NZJ5 whole entry, looked up, the tested form may be a part): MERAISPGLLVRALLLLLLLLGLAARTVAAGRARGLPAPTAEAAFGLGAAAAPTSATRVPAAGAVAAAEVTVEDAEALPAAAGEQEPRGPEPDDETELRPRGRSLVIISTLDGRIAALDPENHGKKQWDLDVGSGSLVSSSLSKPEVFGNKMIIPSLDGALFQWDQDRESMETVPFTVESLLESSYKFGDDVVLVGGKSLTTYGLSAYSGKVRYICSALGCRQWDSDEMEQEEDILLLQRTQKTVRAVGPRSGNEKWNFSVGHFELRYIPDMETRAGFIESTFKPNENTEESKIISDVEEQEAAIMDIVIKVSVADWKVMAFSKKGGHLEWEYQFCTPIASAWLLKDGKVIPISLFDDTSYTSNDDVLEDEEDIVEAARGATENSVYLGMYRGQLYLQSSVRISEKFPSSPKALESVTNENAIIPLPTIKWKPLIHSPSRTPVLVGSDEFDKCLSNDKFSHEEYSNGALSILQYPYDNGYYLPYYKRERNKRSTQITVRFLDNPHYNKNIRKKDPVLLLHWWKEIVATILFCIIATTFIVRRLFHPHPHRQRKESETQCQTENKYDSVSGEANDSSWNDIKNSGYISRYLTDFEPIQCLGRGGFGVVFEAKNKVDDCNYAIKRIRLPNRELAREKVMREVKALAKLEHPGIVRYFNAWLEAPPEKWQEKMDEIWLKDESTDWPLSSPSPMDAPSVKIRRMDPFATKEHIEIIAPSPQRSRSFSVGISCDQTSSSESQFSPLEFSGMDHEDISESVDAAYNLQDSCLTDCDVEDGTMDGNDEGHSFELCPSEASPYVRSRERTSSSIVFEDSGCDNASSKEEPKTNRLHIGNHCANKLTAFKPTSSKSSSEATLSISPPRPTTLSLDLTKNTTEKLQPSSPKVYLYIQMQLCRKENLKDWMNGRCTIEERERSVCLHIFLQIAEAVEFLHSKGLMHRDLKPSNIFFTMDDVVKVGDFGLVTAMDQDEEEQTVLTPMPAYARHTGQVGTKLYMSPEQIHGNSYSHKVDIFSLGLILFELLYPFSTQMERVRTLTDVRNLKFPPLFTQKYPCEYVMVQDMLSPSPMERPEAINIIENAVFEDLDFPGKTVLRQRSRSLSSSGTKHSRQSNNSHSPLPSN
Autophagy HCS: autophagy modulators in MEF cells, primary screen, imaging, high-content, MEF GFP-LC3; 190,000 tested, 0.98% active; calls only at 10 µM (by protocol); MEF GFP-LC3 puncta imaging; test concentration mostly 10 µM;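 active means percentage of spot-positive cells more than 3 SD above its plate mean, without a fluorescence outlier flag or 80% toxicity; inconclusive means no clear call, values can overlap the other calls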;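 further: spot-positive cell cutoff set from DMSO-treated cells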
Active calls of the source: *; i = inactive; ? = inconclusive; . = not tested or not shown; + = active, no number. Sampled rows, rich in hits. Any-hit rate of the full collection: about 2.1%.

SMILES	Ins promoter up	Insulin prom inh	Dynein transport	PERK inh	Autophagy HCS
Cc1ccc(Oc2nnc(-c3cccs3)c3ccccc23)cc1	0.43	81.0*	-0.4	0.6	i
CCN(CCCNC(=O)COc1cc(=O)n(CC)c2ccccc12)Cc1ccccc1	0.13	18.8	0.232	-0.3	+
COCCOC(=O)C(CC(=O)O)NCc1ccco1 (stereo not given)	-0.14	.	1.11	4.0*	.
N#CC1=C2SCC(O)(c3ccccc3)N2C(=O)CC1c1ccccc1 (stereo not given)	-0.89	.	-0.52	-1.5	+
COc1ccc(Nc2ccc(S(=O)(=O)N3CCCCC3)cc2[N+](=O)[O-])cc1	0.52	.	0.416	0.7	i
CCN(C(=O)CSc1nnc(Nc2ccccc2)s1)C1CCS(=O)(=O)C1 (stereo not given)	-0.16	-5.9	0.232	1.7	+
Cc1ccc(S(=O)(=O)/N=C2/C=C(Sc3ncn[nH]3)C(=O)c3ccccc32)cc1	1.39	-210.0	-3.68*	0.6	i
O=C(Cc1nc(-c2ccc([N+](=O)[O-])cc2)cs1)Nc1ccccc1	8.58*	-193.3	-0.234	0.6	i
COc1ccc(Nc2ccc([N+](=O)[O-])cc2[N+](=O)[O-])cc1	.	5.9	-1.01	1.9	i
CCOc1ccc2nc(NCCNC(=S)NCCCN(C)C)c(C#N)cc2c1	.	23.8	2.21	3.0*	i
CCOC(=O)c1sc2nc(-c3cccnc3)ccc2c1N	-0.21	71.4*	2.88	0.2	i
COc1cc(C2Nc3cccc4cccc(c34)N2)ccc1OC(C)=O	-0.67	-63.6	-0.275	2.9	i
Cc1[nH]n2c(=O)c3c(nc2c1-c1ccc(Cl)cc1)CCC3	0.45	-65.2	-0.352	0.3	i
Cc1cccc(Cn2c(C(=O)OC(C)C)cc3c2ccn3C)c1	.	65.2	1.18	-1.2	i
COc1cccc(C(=O)NC2CCN(C(=O)N3CCCCC3)CC2)c1	-0.81	50.0	-0.73	-0.8	i
FC(F)(F)c1cccc(NC(=S)N(CCCN2CCCC2)Cc2cccn2Cc2ccc(Cl)cc2)c1	-2.05	-146.7	0.206	-0.4	+
CCOC(=O)CSc1nc(=O)n2cccc(C)c2n1	0.32	.	0.388	-0.6	+
O=[N+]([O-])c1cc(C(F)(F)F)ccc1N1CCCC(O)C1 (stereo not given)	0.32	.	-0.539	0.7	i
CC(=NCCN1CCNCC1)C1=C(O)CC(C)(C)CC1=O	-0.04	.	-0.064	1.6	i
C=CSc1sc(Cl)c(N2CCOCC2)c1[N+](=O)[O-]	-0.16	16.7	-2.96	-0.4	i
COc1ccc2cc(C#N)c(NC(C)C)nc2c1	0.51	85.7*	-1.33	0.6	i
Cc1cccc(C)c1NC(=O)CN(C)CC(=O)Nc1ccccc1Oc1ccccc1	1.12	.	-0.762	-0.4	i
Cc1cccc2sc(NNC(=O)c3ccc(S(=O)(=O)N4CCCC(C)C4)cc3)nc12 (stereo not given)	-2.71	65.0*	0.788	-0.4	i
COc1ccc(C(=O)c2sc3nc(-c4ccccc4)ccc3c2N)cc1	?	-207.4	-0.816	0.2	+
COCC(C)NC(=O)NC1(C(F)(F)F)Oc2ccc(Cl)cc2O1 (stereo not given)	0.34	71.4*	-2.06	1.1	i
SMILES	Ins promoter up	Insulin prom inh	Dynein transport	PERK inh	Autophagy HCS
Cc1c(Br)c(C(F)(F)F)nn1CC(=O)NCc1ccccc1	-0.9	-54.5	-0.033	0.2	i
Cc1cc(N)n(-c2ccccc2)n1	-0.52	-50.0	-1.21	0.9	i
CCOc1ccccc1N1CC(O)=C(c2nc3ccccc3s2)C1=N	-3.91	-145.7	-0.928	-0.7	+
CC(C(=O)NCc1ccco1)n1cc([N+](=O)[O-])cn1 (stereo not given)	-1.08	0.0	-0.896	1.8	i
COc1cc2c(cc1OC)CN(CC(=O)Nc1ccc(Cl)c(S(=O)(=O)N(C)C)c1)CC2	-0.76	-16.7	0.49	0.5	i
CC1CCCC(n2c(=S)[nH]c3ccccc3c2=O)C1C (stereo not given)	1.1	7.0	0.669	0.2	i
Cc1ccc(OCC(=O)N/N=C/c2cccn2C)cc1	.	71.4*	-0.306	0.3	i
Cc1cc2ncn(CC3CC3(Cl)Cl)c2cc1C (stereo not given)	0.62	.	-0.0603	1.0	i
CC(=O)c1c(C)[nH]c(C(=O)CN2C(=O)NC(C)(c3ccc(C)cc3)C2=O)c1C (stereo not given)	-0.83	0.0	-0.368	1.0	+
O=C(OCc1cncs1)c1ccccc1	0.52	19.1	-0.0666	1.9	i
CCc1nc(CN2CCCC(C(=O)c3ccc4c5c(cccc35)CC4)C2)c(C)[nH]1 (stereo not given)	-2.13	-14.3	0.558	-0.4	+
COc1cc(OC)cc(-c2nnc(SCC(=O)Nc3cccc(C(=O)O)c3)s2)c1	-1.51	58.3	-0.529	-0.4	i
CCOCCOC(=O)c1[nH]c2c(c1C)C(=O)CC(c1cccs1)C2 (stereo not given)	.	.	0.555	0.6	+
CCc1nc(Nc2ccc3c(c2)OCO3)c2oc3ccccc3c2n1	0.14	79.3*	-0.0192	-0.2	i
Cc1c(C(=O)OCC(C)C)[nH]c2c1C(=O)CC(c1cccs1)C2 (stereo not given)	-0.45	-100.0	0.0211	-0.4	i
CC(=O)N1CCN(CC(=O)Nc2cc([N+](=O)[O-])ccc2Cl)CC1	-0.2	.	-1.1	-0.7	i
CCOc1ccc(NC(=O)c2nn(C)cc2Br)cc1	0.11	42.9	-0.102	0.1	i
Cn1cc(SCC(=O)O)c2ccccc21	.	83.3*	1.12	0.8	i
CCCN(CCC)C(=O)/C=C/c1cccc([N+](=O)[O-])c1	1.05	.	1.21	0.0	.
CCOc1cc(/C=C2/NC(=O)NC2=O)cc(Br)c1OCc1ccc(C(=O)O)cc1	1.69	41.7	-0.716	1.6	+
O=C(OCCCCN1C(=O)c2ccccc2C1=O)c1ccc(Br)o1	-0.38	78.6*	-1.12	0.5	i
CN(C)C(=O)C1C2NC(=S)N(c3cccc(Cl)c3)C1(C)Oc1ccc(Cl)cc12 (stereo not given)	3.51*	-6.7	-0.621	0.0	i
COc1ccc(NC(=O)c2ccccc2NC(=O)CSc2ccccc2)cc1	-0.62	.	0.275	0.0	i
COc1ccc2nc(SCC(=O)Nc3ccc4sc(C)nc4c3)c(C#N)cc2c1	1.95	-29.2	4.84	1.6	+
COc1ccc(-c2nnn(CCc3nn[nH]n3)n2)cc1	.	75.0*	-0.149	2.0	i
Cc1ccc(S(=O)(=O)/N=C2/C=C(Sc3ncn[nH]3)C(=O)c3ccccc32)c(C)c1	-0.15	-184.6	-3.61*	1.0	i
Cc1ccc2c(c1)N=C(c1ccccc1)CC(C(Cl)Cl)=N2	-0.12	.	0.0731	-1.2	.
COC(=O)CSC(C)C(=O)Nc1nnc(C(C)C)s1 (stereo not given)	-1.24	35.3	-0.158	0.3	+
